Assay results taken from publication PMC5362249 (Biochemical pharmacology, 2016).
Each block holds one compound with its values, some of them ahead of it.

Key:
Mrp4 [1] = biological target: T1, Mrp4 (Mus musculus, UniProt E9Q236); assay: Effect of MK571 on tissue distribution of IP-administered TFV; type: in vivo
T1 sequence (E9Q236 1-1325): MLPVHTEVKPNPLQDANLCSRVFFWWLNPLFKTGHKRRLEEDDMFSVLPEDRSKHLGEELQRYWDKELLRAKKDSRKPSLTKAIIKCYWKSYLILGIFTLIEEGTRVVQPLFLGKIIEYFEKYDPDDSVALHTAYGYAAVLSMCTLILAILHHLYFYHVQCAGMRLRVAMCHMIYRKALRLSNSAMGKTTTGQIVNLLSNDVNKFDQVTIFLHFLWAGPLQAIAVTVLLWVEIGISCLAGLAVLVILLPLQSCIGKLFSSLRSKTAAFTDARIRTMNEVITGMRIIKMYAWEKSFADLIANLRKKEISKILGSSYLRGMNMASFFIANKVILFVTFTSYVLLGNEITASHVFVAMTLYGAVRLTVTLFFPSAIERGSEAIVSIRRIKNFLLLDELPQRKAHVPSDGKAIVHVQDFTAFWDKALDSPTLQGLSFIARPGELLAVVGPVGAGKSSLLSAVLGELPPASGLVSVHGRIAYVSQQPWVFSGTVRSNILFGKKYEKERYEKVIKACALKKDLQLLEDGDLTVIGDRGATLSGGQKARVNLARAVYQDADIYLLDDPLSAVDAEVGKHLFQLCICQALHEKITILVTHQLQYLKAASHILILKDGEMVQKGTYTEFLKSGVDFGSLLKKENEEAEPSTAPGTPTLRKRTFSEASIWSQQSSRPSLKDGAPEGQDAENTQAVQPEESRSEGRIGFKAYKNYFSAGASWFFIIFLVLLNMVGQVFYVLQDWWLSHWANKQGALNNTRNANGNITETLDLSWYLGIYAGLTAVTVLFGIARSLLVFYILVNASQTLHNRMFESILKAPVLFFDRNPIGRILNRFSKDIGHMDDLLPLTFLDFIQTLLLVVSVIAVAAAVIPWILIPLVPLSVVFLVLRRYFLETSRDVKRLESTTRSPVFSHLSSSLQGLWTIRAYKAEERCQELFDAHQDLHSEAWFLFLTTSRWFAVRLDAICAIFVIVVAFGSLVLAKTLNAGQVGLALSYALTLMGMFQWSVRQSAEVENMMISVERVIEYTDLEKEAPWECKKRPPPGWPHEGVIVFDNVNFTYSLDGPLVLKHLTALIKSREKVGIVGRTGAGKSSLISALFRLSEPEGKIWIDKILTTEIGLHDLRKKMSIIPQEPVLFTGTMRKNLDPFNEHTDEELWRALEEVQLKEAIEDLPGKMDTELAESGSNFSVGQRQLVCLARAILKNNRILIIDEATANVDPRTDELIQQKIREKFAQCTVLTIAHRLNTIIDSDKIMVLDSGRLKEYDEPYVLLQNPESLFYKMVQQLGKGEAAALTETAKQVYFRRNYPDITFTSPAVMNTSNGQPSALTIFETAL
Procedure, shortened: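 Synchronized mice received 100 μL saline or saline containing 7.5 mg/mL MK571 IP. 15 min later they received 100 μL 3H-TFV in saline IP (0.94 × 10−5 mmol/mL, 125 μCi/mL). At 1.5 h: CVL (3 × 20 μL saline), plasma and tissues. Samples were dissolved in Solvable overnight at 50 °C, decolorized with H2O2 (50 °C, 1 h), then counted by scintillation. Two groups compared by t-test.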

Mrp4 [2] = biological target: T1, Mrp4; assay: Effect of MK571 on tissue distribution of vaginally administered TFV; type: in vivo
Procedure, shortened: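 Synchronized mice got IP saline or MK571 (100 μL, 7.5 mg/mL), then 20 μL vaginal gel 30 min later. Gel: 2.7% universal placebo (pH 4.4) with 3H-TFV plus unlabelled TFV, ±MK571. Ketamine/xylazine IP 5 min before gel. At 0.5 and 1 h: CVL (8 × 25 μL saline), plasma, tissues. Scintillation counting; total TFV from labelled:unlabelled ratio. 7–13 mice per point; ANOVA.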

[3] = In vitro release of TFV from gels, Franz cell apparatus; type: physicochemical
Procedure, shortened: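 Gels containing TFV, with or without MK571, were placed in the donor chamber of a Franz cell with PBS in the acceptor chamber. Acceptor TFV concentration over time gave cumulative release (30 and 60 min) and Papp. Three gels per group, mean ± SD.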

[4] = biological target: glucocorticoid receptor (GR); details: agonist; approximate; cited from earlier work
NRs for estrogen = details: cited from earlier work
[5] = system: NRs for mineralocorticoids; details: cited from earlier work
Mrp4 protein = type: in vivo, mouse; details: endocervix, ectocervix, and vagina; vs natural estrous cycle
Procedure, shortened: (§1)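 Tissues came from natural estrus and diestrus mice (staged by vaginal cytology) and synchronized mice (estrus 24 h after PMSG; diestrus 7 days after first Depo-Provera), at least 3 mice each. Primary antibody dilutions: P-gp 1:15, Bcrp 1:25, Mrp4 1:15, overnight at 4 °C. Then biotinylated secondary (1:200, 30 min RT), ABC 30 min, AEC, hematoxylin. Non-immune IgG as negative control.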

Mrp4 (Abcc4) = assay: Real-time RT-PCR of transporter mRNA in mouse tissues after exogenous hormones; type: in vivo; details: uterus, endocervix, and colorectum; Gapdh-normalized
Procedure, shortened: (§2)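 Tissues were taken from naturally cycling mice at estrus or diestrus (vaginal cytology staging) and from PMSG- or Depo-Provera-synchronized mice, 3–5 mice each. Real-time RT-PCR transporter mRNA was normalized to Gapdh by the 2−ΔCt method; Student's t-test between stages.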

Bcrp (Abcg2) = assay: as above; type: in vivo; details: uterus; Gapdh-normalized
Procedure, shortened: as §2

Bcrp protein = type: in vivo, mouse; details: compared to the natural estrous stages
Procedure, shortened: as §1

P-gp (Abcb1a) = assay: Real-time RT-PCR of transporter mRNA in mouse tissues after exogenous hormones; type: in vivo; details: uterus and endocervix; Gapdh-normalized
Procedure, shortened: as §2

P-gp (Abcb1b) = assay: as above; type: in vivo; details: uterus and ectocervix; Gapdh-normalized
Procedure, shortened: as §2

P-gp (Abcb1a/1b) protein = type: in vivo, mouse; details: endocervix, ectocervix, vagina
Procedure, shortened: as §1

[6] = MK571 incorporated into TFV gel vs control, 0.5 h post gel
[7] = MK571 incorporated into TFV gel vs control, 1.0 h

TFV concentration in CVL and vagina (Mrp4 [1]; MK571 IP 15 min before IP TFV, 1.5 h post-TFV, p = 0.04): increased | TFV colorectum/plasma ratio (Mrp4 [1]; MK571 IP co-administration, IP TFV, 1.5 h, p = 0.006): significantly increased | TFV vagina/plasma ratio (Mrp4 [1]; MK571 IP co-administration, IP TFV, 1.5 h, p = 0.03): significantly increased | TFV concentration in CVL and endocervix (Mrp4 [2]; [6]): remained unchanged | TFV concentration in mouse vaginal tissue (Mrp4 [2]; [6]): significantly higher | TFV CVL concentration (Mrp4 [2]; [7]): significantly decreased | TFV concentration in plasma and uterus (Mrp4 [2]; [7]): remained unchanged | TFV concentration in the colorectum (Mrp4 [2]; [7]): significantly increased | decrease in TFV concentration in endocervix, ectocervix, and vagina (Mrp4 [2]; [7]): not statistically significant | permeability coefficient Papp of TFV, gel with vs without MK571 ([3]; Franz cell apparatus, acceptor chamber): almost identical | impact of MK571 incorporation into the gel on in vitro release profile of TFV ([3]; vs gel containing TFV alone, Franz cell, PBS acceptor): did not have any impact
Compound: CN(C)C(=O)CCSC(SCCC(=O)O)c1cccc(/C=C/c2ccc3ccc(Cl)cc3n2)c1 (stereo not drawn) [MK571]
TFV concentrations in plasma, uterus, and colorectum (Mrp4 [2]; MK571 IP solution 30 min before vaginal TFV gel vs TFV gel only): only slightly increased or remained unchanged | TFV concentration in plasma, uterus, ectocervix, and colorectum (Mrp4 [2]; [6]): slightly, but not significantly, increased

Compound: CC(=O)O[C@]1(C(C)=O)CC[C@H]2[C@@H]3C[C@H](C)C4=CC(=O)CC[C@]4(C)[C@H]3CC[C@@]21C [MPA, medroxyprogesterone acetate]
EC50 [4]: ~10 nM | binding to nuclear receptor (NRs for estrogen): does not bind significantly | binding to nuclear receptor [5]: does not bind significantly

Compound: C[C@H](Cn1cnc2c(N)ncnc21)OCP(=O)(O)O [TFV, tenofovir]
TFV distribution compared to its plasma concentration (Mrp4 [1]; after IP administration, 1.5 h): preferentially distributed into cervicovaginal tissues and fluid

Compound: PMSG: exogenous hormone known to stimulate estrogen levels, used to synchronize mice into estrus
epithelial and stromal abundance of Mrp4 protein (Mrp4 protein): decreased | Mrp4 mRNA level compared to either stage of the natural cycle (Mrp4 (Abcc4)): significantly altered | Bcrp mRNA level compared to either stage of the natural cycle (Bcrp (Abcg2)): significantly altered | Bcrp protein density in vaginal epithelium (Bcrp protein): appeared to decrease | Abcb1a mRNA level compared to either stage of the natural cycle (P-gp (Abcb1a)): significantly altered | Abcb1b mRNA level compared to either stage of the natural cycle (P-gp (Abcb1b)): significantly altered | P-gp protein abundance or localization compared to natural estrous cycle (P-gp (Abcb1a/1b) protein): did not exert an obvious effect
